Assay results published in the array DNA melting data of Ke et al. (doi:10.1101/2024.01.08.574731).

Assays:
[1] = folding enthalpy; higher = less favourable; fluorescence melt of hairpins on a sequencing array, two-state fit; conditions: sodium 0.088 M
In short: (§1)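 Cy3 signals were normalised both to pre-quench Cy3 and to control constructs. They came from library hairpins carrying annealed Cy3 and quencher oligos on a sequenced MiSeq flow cell, imaged in 50 mM Na-HEPES pH 8.0, 25 mM NaCl, in 2.5 °C steps up to 60 °C. Bootstrapped two-state fits gave melting temperature and folding enthalpy, and four replicates were combined by inverse variance. Fitted temperatures were then raised by 9.35 °C to match UV melts.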

[2] = melting temperature; fluorescence melt of hairpins on a sequencing array, two-state fit, raised by 9.35 °C to match UV melts; conditions: sodium 0.088 M
In short: as §1

Sequence | folding enthalpy [1] | Tm [2]
GACAGAGGAAACTCTGCC (.(((((....))))).) | -15.5 kcal/mol | 41.9 °C
GCTAACGAAAGTTGCAGC ((((((....)))..))) | -15.5 kcal/mol | 39 °C
GCTCGGCGAAAGCCAGC (((.(((....)))))) | -17.4 kcal/mol | 62.9 °C
GTAGGTCGAAAGACATAC (((.(((....))).))) | -29.7 kcal/mol | 51.9 °C
GACATCGGAAACGATGTC (((((((....))))))) | -44 kcal/mol | 66.6 °C
GTATTCGAAAGAATAC ((((((....)))))) | -35.7 kcal/mol | 54.6 °C
GTTCTCGAAAGAGAAAC ((((((....))).))) | -17 kcal/mol | 39.7 °C
GATCGCATGTGCGATC ((((((....)))))) | -37.8 kcal/mol | 68.3 °C
GTGGCCGAAAGGCTGCAC ((((((....)))..))) | -12.4 kcal/mol | 46.7 °C
GGACCCGAAAGGGGCTCC ((((((....)))..))) | -9.41 kcal/mol | 56.5 °C
GATCAGGAAGCTGATC ((((((....)))))) | -34.2 kcal/mol | 53.9 °C
GGACGACGAAAGTCCTCC (((.(((....))).))) | -19.4 kcal/mol | 45.4 °C
GCGTTGCGAAAGCCGCGC (((..((....))..))) | -21.9 kcal/mol | 63.3 °C
GCGGCGATCCGC ((((....)))) | -16.7 kcal/mol | 54 °C
GATCAATCAATTGATC ((((((....)))))) | -36 kcal/mol | 45 °C
GGTTCAGGAAACTGAACC (((((((....))))))) | -41.4 kcal/mol | 63.8 °C
GATCGATTAATCGATC ((((((....)))))) | -43.9 kcal/mol | 55.9 °C
GAGTCTACGAAAGTACTC (((..(((....)))))) | -15 kcal/mol | 27.2 °C
GCATCGCGAAAGCGTAGC ((..(((....)))..)) | -17.1 kcal/mol | 48.5 °C

Sequence | folding enthalpy [1] | Tm [2]
GTCAGAGGAAACTCCGAC (((.(((....))).))) | -25.3 kcal/mol | 34.7 °C
GCGGCAATCCGC ((((....)))) | -21.9 kcal/mol | 52.3 °C
GAATTGAAAAATTC (((((....))))) | -13.5 kcal/mol | 31.7 °C
GATCGATACATCGATC ((((((....)))))) | -46.2 kcal/mol | 55.9 °C
GTCTACGAAAGTATTGAC ((((((....)))..))) | -19.5 kcal/mol | 30.2 °C
GTAGGAGGAAACTCCTGC (.(((((....))))).) | -22.3 kcal/mol | 46.8 °C
GGACTTCCGAAAGGATCC (((..(((....)))))) | -12.7 kcal/mol | 29.1 °C
GATCACCAGGTGATC ((((((...)))))) | -26.5 kcal/mol | 54.8 °C
GCGCTGGGAAACCAACGC (((.(((....))).))) | -47.8 kcal/mol | 52.7 °C
GCACTCGGAAACGAGCAC (..((((....))))..) | -11.7 kcal/mol | 29.3 °C
GCAATAGGAAACTGTTGC ((((.((....)).)))) | -33 kcal/mol | 47.4 °C
GCTCGGCGAAAGCCATGC ((..(((....)))..)) | -10.7 kcal/mol | 49.8 °C
GAGATGCGAAAGCAACTC (((.(((....))).))) | -23 kcal/mol | 53.9 °C
GACTACGAAAGTACAGTC ((((((....)))..))) | -18.3 kcal/mol | 34 °C
GCGTTAGGAAACCAACGC (((((.(....).))))) | -44.9 kcal/mol | 49.8 °C
GGACGCGAAAGCGGCTCC ((((((....)))..))) | -8.87 kcal/mol | 58 °C
GATCACGATGTGATC ((((((...)))))) | -30.8 kcal/mol | 58.5 °C
GGAGACGAAAGTCATTCC ((((((....)))..))) | -12 kcal/mol | 29.6 °C
GTGCTTGGAAACAAGTGC (..((((....))))..) | -21 kcal/mol | 43 °C
